AI-2 QS modul – Vibrio harveyi AI-2 quorum sensing modulation; Vibrio harveyi JMH597 AI-2 luminescence/OD600 ratio, 9 h; active compounds read low; strain lacks LuxN and CqsS sensors; 0 = neutral-control median; AID 2094; activity change, % at 7.5 µM; 300,000 compounds, 0.4% hits; in the data active means activity change below about -75%, passing the limit was not always enough;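 further: luminescence divided by OD600 gain over 9 h not by final OD600 alone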
AHR act – human AHR activation; 320,000 compounds, 2.5% hits; P35869; AID 2796; AHR-responsive luciferase reporter cells, luminescence; activation, % at 5 µM; in the data active means activation above about 47%;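 further: 0% = vehicle wells and 100% = reference agonist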
MsrA inhibitor – bovine MsrA inhibition; purified bovine MsrA, absorbance read-out; inhibition, % at 15.5 µM; 360,000 compounds, 0.75% hits; AID 651718;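 further: 0% = vehicle wells with enzyme and 100% = reference inhibitor wells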
Tb MetRS inh – blocks T. brucei methionyl-tRNA synthetase activity; purified T. brucei MetRS, ATP depletion, Kinase-Glo luminescence; 360,000 compounds, 0.4% hits; inhibition, % at 11.9 µM;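 active means inhibition above a per-plate cutoff of the control wells' mean inhibition plus 3 SD, cut at about 5.5% in these data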;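 further: 0% = DMSO wells median and 100% = median of wells with control inhibitor compound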
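Dosing: 11.9 µM compound single dose, 0.9% DMSO; Assay system: purified T. brucei MetRS enzyme; Measured by: Kinase-Glo luciferase luminescence reporting remaining unconsumed ATP; Schedule: 15 min plus 2 h at 25 °C.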
bovine MsrA act – activators of bovine methionine sulfoxide reductase A; purified bovine MsrA, absorbance read-out; activation, % at 10.6 µM; AID 602163; 360,000 compounds, 0.3% hits; in the data active means activation above about 7.5%;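 further: 0% = vehicle and 100% = reference activator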
HTR2A ag – mouse HTR2A agonism via beta-arrestin recruitment. P35363. CHO-K1 mHTR2A beta-arrestin complementation, luminescence; percent of 30 µM serotonin response. activation, % at 7.6 µM. 360,000 compounds, 0.66% hits. AID 624169;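 active means activation above a run cutoff, the mean activation of all tested compounds plus 3 SD, cut at about 14% in these data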;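 further: 0% = plate median of compound wells and 100% = 30 µM serotonin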
Target sequence (P35363 whole entry, looked up): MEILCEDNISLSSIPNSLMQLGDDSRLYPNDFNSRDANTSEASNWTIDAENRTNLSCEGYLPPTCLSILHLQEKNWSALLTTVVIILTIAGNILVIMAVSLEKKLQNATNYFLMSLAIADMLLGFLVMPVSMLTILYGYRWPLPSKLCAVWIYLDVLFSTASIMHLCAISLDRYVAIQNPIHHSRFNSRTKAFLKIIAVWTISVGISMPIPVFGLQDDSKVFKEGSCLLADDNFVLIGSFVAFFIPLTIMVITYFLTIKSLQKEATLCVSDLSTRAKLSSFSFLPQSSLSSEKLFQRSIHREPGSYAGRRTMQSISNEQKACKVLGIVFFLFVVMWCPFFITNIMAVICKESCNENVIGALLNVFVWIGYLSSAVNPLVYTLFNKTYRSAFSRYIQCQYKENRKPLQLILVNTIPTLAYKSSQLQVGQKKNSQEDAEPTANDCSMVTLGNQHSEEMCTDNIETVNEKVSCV
MsrA inh confirm – confirmation of bovine MsrA inhibitors; shares compounds with MsrA inhibitor; 2,300 compounds, 41% hits; inhibition, % at 15.5 µM; purified bovine MsrA, absorbance read-out;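 further: coupled to thioredoxin reductase with NADPH and selenocystamine and DMSO as substrate; 0% = vehicle only and 100% = full effect of reference inhibitor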
Starred values were filed as active, the others as inactive; nt = no result shown. The list is not random: actives were taken first. Their share in the collection is about 4.4%. Unless noted, no stated cut-off is given here; in the data, active means inhibition above about 4.5%; inactive means the rest.

SMILES | AI-2 QS modul | AHR act | MsrA inhibitor | Tb MetRS inh | bovine MsrA act | HTR2A ag | MsrA inh confirm
O=C1c2ccccc2C(=O)c2c1oc(C(F)(F)F)c2C(=O)c1ccccc1 | 10.4 | 11.3 | 50.9* | -0.4 | 2.5 | 0.8 | 58.3*
Clc1ccc(CN2CCN(c3ncc(Cc4ccccc4)cn3)CC2)cc1 | nt | nt | 0.6 | nt | nt | nt | nt
Cc1[nH]c2ccccc2c1CC(=O)Nc1ccc(Nc2cccnc2)c(-c2cc(C(F)(F)F)cc(C(F)(F)F)c2)c1 | nt | nt | 1.7 | nt | nt | nt | nt
CC1(C(=O)Nc2ccccc2)Cc2c(-c3cccc(C(F)(F)F)c3)ccnc2O1 (centres undefined) | nt | nt | -0.1 | 0.0 | -5.9 | -0.8 | nt
COc1cc(-c2c(C#N)c(N)nc3[nH]c(=S)[nH]c(=O)c23)ccc1O | 7.3 | -0.2 | 5.0* | -0.6 | -0.5 | 5.8 | 3.9
Cn1cc(/C=C(\NC(=O)c2ccccc2Cl)C(=O)NCCN2CCOCC2)c2ccccc21 | 20.1 | 8.6 | 4.8* | -0.3 | -11.7 | 5.0 | 3.6
COc1cccc(C2NC(=O)CCC2[N+](=O)[O-])c1 (centres undefined) | 21.7 | -0.1 | -1.3 | -0.9 | -5.7 | -0.3 | nt
COc1ccc(CN(C)C(=O)[C@@H](Cc2ccccc2)NC(=O)[C@H]2O[C@@H](n3ccc(N)nc3=O)[C@H](O)[C@@H]2O)cc1OC | nt | nt | 0.4 | nt | nt | nt | nt
Cc1cc(C)c[n+](-c2[nH]c(=O)sc2/C=N/N=C(\N)[S-])c1 | 25.3 | 5.0 | 5.4* | -1.0 | -6.2 | 0.9 | 5.5*
COc1cccc2cc(-c3csc(CCn4nc(C)cc4C)n3)c(=O)oc12 | 1.6 | 17.0 | 5.5* | -1.3 | -8.7 | 9.1 | 2.1
CC1CCCN(C(C(=O)Nc2ccc3c(c2)OCCO3)c2ccccc2)C1 (centres undefined) | 39.3 | 0.7 | -1.3 | -0.5 | -4.4 | 7.2 | nt
Cc1ccsc1/C=N/n1c(C2CCCCC2)n[nH]c1=S | 22.9 | 2.1 | 10.8* | -0.5 | -4.1 | 2.8 | 6.1*
Nc1ccc2nc(-c3ccccc3)sc2c1 | 26.1 | 21.7 | 4.7* | -1.2 | -8.3 | -3.0 | 3.1
COc1cc(/C=C2\NC(=S)NC2=O)ccc1OCc1cccc(C(=O)O)c1 | 13.9 | 4.7 | 5.4* | -0.8 | -8.4 | 3.8 | 3.5
Fc1ccc(NC(=S)N2CCN(c3cccc(C(F)(F)F)c3)CC2)cc1 | 1.5 | -5.6 | 2.6 | -0.1 | 3.9 | 14.2 | nt
Cc1cc(C)c(S(=O)(=O)NC2CC3CCC2C3)c(C)c1 (centres undefined) | 2.4 | -0.3 | 0.7 | -0.2 | -0.2 | 1.6 | nt
O=C(N/C(=C\c1ccc(Br)cc1)c1nc2ccccc2[nH]1)c1ccco1 | -2.2 | 75.0* | 6.5* | -0.2 | -14.4 | -6.7 | 4.3
COCCCNC(=S)N(CCCO)Cc1cc2cc3c(cc2[nH]c1=O)OCCO3 | 6.4 | 6.5 | 5.0* | -0.3 | -2.2 | 1.3 | 2.1
COc1ccc(/C=N/NC(=O)c2ccc(CN3c4cccc5cccc(c45)S3(=O)=O)cc2)cc1 | 25.4 | 4.9 | 5.0* | -0.1 | 0.4 | -1.2 | 5.2*
Oc1ccc(/C=N/Nc2ccnc3cc(Cl)ccc23)c(O)c1O | nt | -1.6 | 1.8 | 3.4 | -4.3 | -9.4 | nt
COC(=O)C1=C(C)NC(C)=C(C(=O)OC)C(N2C(=O)CCC2=O)C1 (centres undefined) | nt | nt | 0.6 | nt | nt | nt | nt
COc1ccc(-c2oc3ccc(-c4ccc5c(c4)OCO5)cc3c2C#CC2(O)CCCCC2)cc1 | 19.3 | 6.6 | 5.2* | 0.6 | -4.2 | 0.3 | 3.0
CNC(=O)c1csc(-c2ccncc2)n1 | 7.1 | 1.0 | -0.4 | 0.1 | 1.6 | -5.2 | nt
OCCNc1nc(-c2ccccc2)nc2ccccc12 | -25.6 | 29.8 | 0.6 | -0.5 | -6.1 | -1.6 | nt
Cc1c(O)ccc2c(-c3ccccc3)cc(=O)oc12 | 13.1 | 4.6 | 41.0* | -0.1 | -6.0 | 0.0 | 34.6*
SMILES | AI-2 QS modul | AHR act | MsrA inhibitor | Tb MetRS inh | bovine MsrA act | HTR2A ag | MsrA inh confirm
Cc1[nH]c2ccccc2c1/C=N/n1cnnc1 | 15.2 | 20.2 | 2.2 | -1.3 | -2.2 | -0.5 | nt
O=C(N/N=C/c1ccc(Br)s1)c1ccncc1 | 8.9 | 9.8 | 4.7* | -0.5 | -8.4 | -4.1 | 4.8*
COc1ccccc1/C=C/C=N/NC(=O)c1cccs1 | 13.4 | -1.1 | 5.8* | 0.9 | -3.6 | -4.9 | 6.7*
C=CCn1c(-c2ccccc2)nc(=S)c2c1CC(C)(C)OC2 | 9.7 | 1.8 | 5.1* | 0.1 | -3.9 | 0.5 | 3.9
COc1ccc2c(=O)c(-c3nc(C)cs3)coc2c1 | -1.8 | 21.5 | 2.4 | -2.7 | -6.3 | 6.4 | nt
CCOC(=O)C1=C(C(=O)OCC)C2N(Cc3ccc(Br)cc3)c3ccccc3[C@@]23C[C@@H](C(=O)OC)N(S(=O)(=O)c2ccc(C(F)(F)F)cc2)C3=N1 (some centres undefined) | nt | nt | 0.6 | nt | nt | nt | nt
CCCNC(=S)N(Cc1ccccc1)Cc1nc2ccccc2c(=O)[nH]1 | 17.1 | -0.5 | 47.0* | -0.9 | -7.1 | -1.6 | -0.7
CCn1cc(/C=C(\NC(=O)c2ccccc2)C(=O)NCCCN2CCOCC2)c2ccccc21 | -5.5 | 4.5 | 4.7* | 0.1 | -3.2 | -1.7 | 4.2
O=C(/C=C/c1ccc(Br)cc1)NCCCn1ccnc1 | 20.8 | 38.0 | -0.4 | 1.3 | -3.4 | -0.9 | nt
C=Cc1ccc(CC2(C)C(=O)Nc3ccc(-c4cccnc4)cc32)cc1 (centres undefined) | nt | nt | 13.1* | -0.1 | -2.9 | -0.2 | 6.3*
CCc1nnc2n1N=C(c1ccc(Cl)cc1)CS2 | 19.4 | 0.9 | -0.4 | 0.5 | -3.8 | 6.3 | nt
Nc1[nH]c(C(=O)c2ccccc2)c(-c2ccccc2[N+](=O)[O-])c1C(=O)NCCc1c[nH]c2ccccc12 | nt | nt | 1.5 | nt | nt | nt | nt
O=[N+]([O-])c1ccc(N2CCN(S(=O)(=O)c3ccccc3)CC2)cc1NCc1cccnc1 | 4.0 | 18.8 | 9.1* | -0.9 | -6.5 | -2.9 | 1.6
COc1cccc(NC(=O)COC(=O)Cc2ccc(Br)cc2)c1 | -7.1 | -0.1 | -1.2 | -0.7 | -0.6 | -4.8 | nt
COc1ccc(/C=C\C(=O)c2c(O)ccc3c(C)cc(=O)oc23)cc1 | 8.2 | 6.6 | 5.3* | -1.5 | -9.3 | -8.2 | 4.5
Cc1nn(CC(=O)N2CCN(c3ccc(Cl)cc3)CC2)c(=O)c2cccn12 | 9.2 | -1.6 | -1.1 | -0.6 | -7.3 | -1.8 | nt
O=C(N/C(=C/c1cccs1)c1nc2ccccc2[nH]1)c1ccccc1 | -58.7 | 24.9 | 5.1* | 0.6 | -4.0 | 9.6 | 6.0*
CC(C)C[C@H]1COc2cc(NCc3ccc(Cl)c(Cl)c3)ccc2S(=O)(=O)N1 | nt | nt | -0.3 | nt | nt | nt | nt
CC(/C=N/NC(=O)c1nnn(-c2nonc2N)c1C(C)C)=C\c1ccco1 | 3.1 | 0.4 | 4.9* | -0.1 | -9.7 | -2.4 | 5.8*
Cc1cc(O)c2c(-c3ccccc3)cc(=O)oc2c1 | nt | 13.2 | 8.5* | -0.1 | 3.6 | -0.3 | 1.8

Screening results from PubChem.
